Laboratory results taken from ChEMBL document CHEMBL3817734, “Structure-activity relationships of vanillic acid ester analogs in inhibitory effect of antigen-mediated degranulation in rat basophilic leukemia RBL-2H3 cells” (Bioorg Med Chem Lett, 2016).
Blank lines part the entries; values can stand above or below the compound they belong to. Activity calls are given as the source filed them. The rule behind the calls is not given here.

Experiments:
RBL-2H3 [1] = assay: Anti-allergic activity in RBL2H3 cells assessed as inhibition of anti-DNP-IgE-induced degranulation at 30 to 300 uM incubated for 20 mins followed by DNP-labeled human serum albumin addition measured after 1 hr by beta-hexosaminidase release assay; assay type: functional, cell-based; conditions: Rattus norvegicus
Procedure, shortened: (§1)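 DNP-IgE-sensitized RBL-2H3 cells were pretreated with test samples for 20 min, with 75 μM oxatomide as positive control, then stimulated with DNP-HSA for 1 h. Degranulation was read as β-hexosaminidase release. Compounds were dissolved in culture medium containing cyclodextrin (CD). Data are the mean of three independent cultures ± SD, compared with control by Dunnett's test.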

[2] = Solubility of compound in water; assay type: physicochemical; conditions: buffer
[3] = Cytotoxicity in RBL2H3 cells; assay type: cell-based; conditions: rat, rbl-2h3
[4] = Drug metabolism in RBL2H3 cells assessed as esterase-mediated butanol formation; assay type: ADME, cell-based; conditions: rat, rbl-2h3
[5] = Drug metabolism in RBL2H3 cells assessed as esterase-mediated vanillic acid formation; assay type: ADME, cell-based; conditions: rat, rbl-2h3
RBL-2H3 [6] = assay: Anti-allergic activity in RBL2H3 cells assessed as inhibition of anti-DNP-IgE-induced degranulation incubated for 20 mins followed by DNP-labeled human serum albumin addition measured after 1 hr by beta-hexosaminidase release assay; assay type: functional, cell-based; conditions: Rattus norvegicus; procedure, shortened: as §1
RBL-2H3 [7] = assay: Anti-allergic activity in RBL2H3 cells assessed as inhibition of anti-DNP-IgE-induced degranulation at 100 to 1000 uM incubated for 20 mins followed by DNP-labeled human serum albumin addition measured after 1 hr by beta-hexosaminidase release assay; assay type: functional, cell-based; conditions: Rattus norvegicus; procedure, shortened: as §1
[8] = Drug level in RBL2H3 cells treated with butyl vanillate assessed as esterase-mediated compound formation; assay type: ADME, cell-based; conditions: rat, rbl-2h3
[9] = Drug level in RBL2H3 cells treated with ferulic acid; assay type: ADME, cell-based; conditions: rat, rbl-2h3
RBL-2H3 [10] = assay: Anti-allergic activity in RBL2H3 cells assessed as inhibition of anti-DNP-IgE-induced degranulation at 1000 uM incubated for 20 mins followed by DNP-labeled human serum albumin addition measured after 1 hr by beta-hexosaminidase release assay; assay type: functional, cell-based; conditions: Rattus norvegicus; procedure, shortened: as §1
[11] = Drug metabolism in RBL2H3 cells assessed as vanillin and vanillic acid formation; assay type: ADME, cell-based; conditions: rat, rbl-2h3
[12] = Increase in anti-DNP-IgE-induced degranulation in RBL2H3 cells incubated for 20 mins followed by DNP-labeled human serum albumin addition measured after 1 hr by beta-hexosaminidase release assay; assay type: cell-based; conditions: rat, rbl-2h3, 1 h; procedure, shortened: as §1

Compound: CCCCOC(=O)c1cccc(O)c1
inhibition (RBL-2H3 [1]): Active

Compound: CCOC(=O)CCc1ccc(O)c(OC)c1
inhibition (RBL-2H3 [1]): inactive

solubility [2]: soluble
Drug metabolism [4]: metabolite_detected
Drug metabolism [5]: metabolite_detected
IC50 (RBL-2H3 [6]): 198 µM
Compound: CCCCOC(=O)c1ccc(O)c(OC)c1
Activity [3]: Non-toxic

Compound: CCCCOC(=O)c1ccc(OC)cc1
inhibition (RBL-2H3 [1]): inactive

IC50 (RBL-2H3 [6]): 294 µM
Compound: CCCOC(=O)c1ccc(O)c(OC)c1

Drug metabolism [8]: metabolite_detected
Drug metabolism [9]: metabolite_detected
Compound: COc1cc(C(=O)O)ccc1O [VANILLIC ACID]
inhibition (RBL-2H3 [7]): inactive

Compound: CCCOC(=O)Cc1ccc(O)c(OC)c1
inhibition (RBL-2H3 [1]): inactive

IC50 (RBL-2H3 [6]): 640 µM
Compound: COC(=O)c1ccc(O)c(OC)c1 [METHYL VANILLATE]
inhibition (RBL-2H3 [10]): Active

Drug metabolism [11]: metabolite_detected
Compound: COc1cc(/C=C/C(=O)O)ccc1O [FERULATE]
inhibition (RBL-2H3 [6]): Active

Compound: CCCCCCCCOC(=O)c1ccc(O)c(OC)c1
Activity [3]: Toxic
Activity [12]: Toxic

IC50 (RBL-2H3 [6]): 415 µM
Compound: COc1cc(C(=O)OC(C)C)ccc1O

Compound: CCCCOC(=O)c1ccc(O)cc1
inhibition (RBL-2H3 [1]): Active

Compound: CCCCOC(=O)c1ccc(OC)c(O)c1
inhibition (RBL-2H3 [1]): Active

Compound: CCCCOC(=O)c1ccccc1
inhibition (RBL-2H3 [1]): inactive

Drug metabolism [9]: metabolite_detected
Compound: COc1cc(C=O)ccc1O [VANILLIN]
inhibition (RBL-2H3 [7]): inactive

Compound: CCCCOC(=O)c1cccc(OC)c1
inhibition (RBL-2H3 [1]): inactive
